Laboratory results from ChEMBL document CHEMBL3769384, “Discovery of Tetrahydropyrazolopyridine as Sphingosine 1-Phosphate Receptor 3 (S1P3)-Sparing S1P1 Agonists Active at Low Oral Doses” (J Med Chem, 2016).

Experiments:
[1] = molecular target: T1, Sphingosine 1-phosphate receptor 1 (Homo sapiens, UniProt P21453); assay: Agonist activity at human S1P1 receptor expressed in CHO-K1 EDG1 cells by beta-arrestin recruitment assay; assay type: cell-based
Procedure, shortened: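 CHO-K1 cells stably expressing beta-arrestin 2 and S1P1 fused to complementing beta-galactosidase fragments; grown to 80% confluency, harvested enzyme-free, resuspended in HEPES/BSA assay buffer pH 7.4. Cells at 1x10^4/well added to compound in DMSO, 90 min at 37°C/5% CO2, then 15 min at room temperature; chemiluminescent detection mix 60 min at room temperature, luminescence read.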

Cytochrome P450 1A2 = molecular target: T2, Cytochrome P450 1A2 (Homo sapiens, UniProt P05177); assay: Inhibition of CYP1A2 (unknown origin) coexpressed in Escherichia coli with human NADPH reductase using ethoxyresorufin as substrate after 10 mins by fluorescence assay; assay type: ADME
T2 sequence (P05177 whole entry): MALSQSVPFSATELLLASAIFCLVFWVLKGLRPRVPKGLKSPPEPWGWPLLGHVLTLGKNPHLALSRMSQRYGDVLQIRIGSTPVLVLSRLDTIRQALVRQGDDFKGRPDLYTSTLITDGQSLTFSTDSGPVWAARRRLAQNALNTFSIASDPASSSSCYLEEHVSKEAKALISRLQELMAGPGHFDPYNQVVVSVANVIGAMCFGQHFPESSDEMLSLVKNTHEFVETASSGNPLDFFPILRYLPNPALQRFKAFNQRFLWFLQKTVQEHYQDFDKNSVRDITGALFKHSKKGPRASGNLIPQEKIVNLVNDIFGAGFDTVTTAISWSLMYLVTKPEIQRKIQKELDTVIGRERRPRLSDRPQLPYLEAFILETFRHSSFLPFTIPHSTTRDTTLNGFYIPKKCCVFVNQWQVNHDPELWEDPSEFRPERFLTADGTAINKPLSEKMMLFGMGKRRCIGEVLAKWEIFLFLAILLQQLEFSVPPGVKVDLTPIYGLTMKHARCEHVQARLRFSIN
Procedure, shortened: (§1)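 Recombinant CYP co-expressed in E. coli with human NADPH reductase, incubated with an isoform-specific pro-fluorescent substrate and compound (nine concentrations, 0.1-100 µM) plus a 0.2 mM NADPH regenerating system for 10 min at 37°C. Fluorescent metabolite formation was monitored.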

[2] = molecular target: Sphingosine 1-phosphate receptor 2 (Homo sapiens, UniProt O95136); assay: Agonist activity at human S1P2 receptor expressed in Saccharomyces cerevisiae after 24 hrs by reporter gene assay
Sphingosine 1-phosphate receptor 2, sequence (O95136 whole entry): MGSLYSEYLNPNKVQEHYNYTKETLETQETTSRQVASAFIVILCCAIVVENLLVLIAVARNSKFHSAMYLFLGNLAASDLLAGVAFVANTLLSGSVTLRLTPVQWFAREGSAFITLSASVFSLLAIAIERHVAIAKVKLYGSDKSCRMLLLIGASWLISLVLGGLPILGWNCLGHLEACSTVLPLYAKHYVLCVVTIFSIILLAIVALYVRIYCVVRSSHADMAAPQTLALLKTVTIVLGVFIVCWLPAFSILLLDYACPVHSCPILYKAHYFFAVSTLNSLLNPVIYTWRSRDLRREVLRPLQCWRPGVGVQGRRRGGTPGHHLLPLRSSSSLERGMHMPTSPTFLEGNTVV
Procedure, shortened: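 S. cerevisiae with integrated S1P2 under the GPD promoter, seeded at 0.02 OD600 in histidine-free minimal medium with 5 mM 3-aminotriazole and 100 µM fluorescein-di-(β-D-glucopyranoside). Agonist-driven growth was read as fluorescein fluorescence (ex 485/em 535 nm) after 24 h at 30°C.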

[3] = molecular target: T1, Sphingosine 1-phosphate receptor 1; assay: Agonist activity at human S1P1 receptor expressed in RH7777 cells by [35S]GTP-gammaS accumulation assay; assay type: cell-based
Procedure, shortened: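 RH7777 S1P1 membranes (1.5 µg/well) precoupled 30 min on ice to WGA SPA beads in 20 mM HEPES, 10 mM MgCl2, 100 mM NaCl, pH 7.4, with 10 µM GDP and 90 µg/mL saponin (final). 0.5 nM [35S]GTPγS final added to compound; plates read immediately by scintillation proximity.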

Cytochrome P450 3A4 [4] = molecular target: T3, Cytochrome P450 3A4 (Homo sapiens, UniProt P08684); assay: Inhibition of human CYP3A4 coexpressed in Escherichia coli with human NADPH reductase using atorvastatin as substrate at 0.1 to 100 uM by fluorescence assay; assay type: ADME; conditions: TDE = time-dependent effect
T3 sequence (P08684 whole entry): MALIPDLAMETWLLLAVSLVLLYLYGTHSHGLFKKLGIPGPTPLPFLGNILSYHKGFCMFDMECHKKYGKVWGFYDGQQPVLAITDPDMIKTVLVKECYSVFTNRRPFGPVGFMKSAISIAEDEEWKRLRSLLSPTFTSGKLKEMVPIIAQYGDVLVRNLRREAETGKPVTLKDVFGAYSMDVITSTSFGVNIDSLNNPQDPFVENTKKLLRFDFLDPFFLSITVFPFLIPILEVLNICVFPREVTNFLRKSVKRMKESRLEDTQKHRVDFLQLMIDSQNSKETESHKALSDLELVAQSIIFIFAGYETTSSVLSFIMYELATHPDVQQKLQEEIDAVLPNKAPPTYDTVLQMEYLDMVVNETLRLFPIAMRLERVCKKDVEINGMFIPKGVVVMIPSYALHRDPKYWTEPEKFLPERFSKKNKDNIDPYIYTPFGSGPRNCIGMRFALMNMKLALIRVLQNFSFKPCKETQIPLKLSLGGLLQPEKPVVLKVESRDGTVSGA

Cytochrome P450 3A4 [5] = molecular target: T3, Cytochrome P450 3A4; assay: Inhibition of human CYP3A4 by VR metabolism assay; assay type: ADME
[6] = Fraction unbound in CD1 mouse blood after 4 hrs by LC-MS/MS analysis; assay type: ADME, tissue-based
Procedure, shortened: (§2)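 Fresh blood (CD rat, CD1 mouse, Beagle dog, single human donor) spiked at 1000 ng/mL and dialysed against PBS by rapid equilibrium dialysis for 4 h at 37°C. Matrix-matched LC-MS/MS; unbound fraction taken from the buffer/blood peak area ratio.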

Rattus norvegicus = assay: Lymphopenia activity in oral dosed Lewis rat
[7] = Lipophilicity, log D of the compound at pH 2 by chromatography; assay type: physicochemical; conditions: buffer
[8] = Intrinsic clearance in beagle dog hepatocytes at 0.5 uM after 2 hrs by LC-MS/MS analysis; assay type: ADME, cell-based, Canis lupus familiaris, Hepatocyte
Procedure, shortened: (§3)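 Compound at 0.5 µM incubated with pooled cryopreserved hepatocytes (0.7 million cells/mL) in Williams Medium E at 37°C under CO2/O2. Supernatants analysed by LC-MS/MS. CLi was derived from a first-order rate constant, scaled with 1.2x10^8 cells/g liver (human, rat, mouse) or 2.4x10^8 cells/g liver (dog).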

[9] = Oral bioavailability in rat; assay type: ADME, organism-based; conditions: in vivo
Hepatocyte [10] = assay: Intrinsic clearance in CD1 mouse hepatocytes at 0.5 uM after 2 hrs by LC-MS/MS analysis; assay type: ADME, cell-based; procedure, shortened: as §3
Cytochrome P450 2D6 = Cytochrome P450 2D6 (Homo sapiens, UniProt P10635); assay: Inhibition of CYP2D6 (unknown origin) coexpressed in Escherichia coli with human NADPH reductase using 4-methylaminomethyl-7-methoyxycoumarin as substrate after 10 mins by fluorescence assay; assay type: ADME; procedure, shortened: as §1
Cytochrome P450 2D6, sequence (P10635 whole entry): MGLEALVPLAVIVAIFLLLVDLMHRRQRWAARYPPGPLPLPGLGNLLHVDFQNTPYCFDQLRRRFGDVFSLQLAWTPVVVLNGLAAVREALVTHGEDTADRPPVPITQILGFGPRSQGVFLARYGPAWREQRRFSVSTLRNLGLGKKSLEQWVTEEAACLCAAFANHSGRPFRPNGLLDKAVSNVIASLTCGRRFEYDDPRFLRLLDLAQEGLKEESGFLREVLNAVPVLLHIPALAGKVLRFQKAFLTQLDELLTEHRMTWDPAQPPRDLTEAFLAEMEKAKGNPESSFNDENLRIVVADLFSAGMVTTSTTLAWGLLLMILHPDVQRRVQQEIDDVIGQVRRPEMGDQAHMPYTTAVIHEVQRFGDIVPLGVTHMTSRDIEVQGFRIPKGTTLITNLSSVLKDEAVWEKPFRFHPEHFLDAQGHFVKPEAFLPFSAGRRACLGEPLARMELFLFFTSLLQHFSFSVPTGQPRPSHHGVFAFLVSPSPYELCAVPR

Cytochrome P450 2C19 = Cytochrome P450 2C19 (Homo sapiens, UniProt P33261); assay: Inhibition of CYP2C19 (unknown origin) coexpressed in Escherichia coli with human NADPH reductase using 3-butyryl-7-methoxycoumarin as substrate after 10 mins by fluorescence assay; assay type: ADME; procedure, shortened: as §1
Cytochrome P450 2C19, sequence (P33261 whole entry): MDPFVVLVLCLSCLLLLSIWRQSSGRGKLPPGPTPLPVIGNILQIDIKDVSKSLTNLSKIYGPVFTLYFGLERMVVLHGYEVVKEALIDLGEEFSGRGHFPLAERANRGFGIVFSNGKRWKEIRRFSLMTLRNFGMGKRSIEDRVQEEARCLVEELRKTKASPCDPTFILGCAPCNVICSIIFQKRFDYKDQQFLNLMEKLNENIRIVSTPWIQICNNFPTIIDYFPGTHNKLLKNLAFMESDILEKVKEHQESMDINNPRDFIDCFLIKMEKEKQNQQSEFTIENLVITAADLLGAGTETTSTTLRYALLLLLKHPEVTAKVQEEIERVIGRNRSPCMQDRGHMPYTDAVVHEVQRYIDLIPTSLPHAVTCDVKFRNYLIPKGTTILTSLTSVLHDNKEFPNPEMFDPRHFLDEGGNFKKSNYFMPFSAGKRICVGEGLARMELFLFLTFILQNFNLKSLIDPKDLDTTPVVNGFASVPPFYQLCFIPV

[11] = Passive permeability from apical to basolateral side in MDCK2-MDR1 cells after 90 mins by LC-MS/MS analysis; assay type: ADME, cell-based, Canis lupus familiaris, MDCK-II; conditions: dog, MDCK-MDR1; read-out: permeability
Procedure, shortened: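 MDCKII-MDR1 monolayers used 3-4 days after seeding on inserts. Apical FaSSIF at pH 5.5 or 7.4; basolateral DMEM pH 7.4 with 1% HSA. Both sides contained 2 µM GF120918 and were preincubated 30 min. A→B transport measured in triplicate after 90 min at 37°C with shaking.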

Hepatocyte [12] = assay: Intrinsic clearance in human hepatocytes at 0.5 uM after 2 hrs by LC-MS/MS analysis; assay type: ADME, cell-based; procedure, shortened: as §3
[13] = molecular target: Sphingosine 1-phosphate receptor 5 (Homo sapiens, UniProt Q9H228); assay: Agonist activity at human S1P5 receptor expressed in CHO-K1 cells by aequorin calcium accumulation assay; assay type: functional, cell-based
Sphingosine 1-phosphate receptor 5, sequence (Q9H228 whole entry): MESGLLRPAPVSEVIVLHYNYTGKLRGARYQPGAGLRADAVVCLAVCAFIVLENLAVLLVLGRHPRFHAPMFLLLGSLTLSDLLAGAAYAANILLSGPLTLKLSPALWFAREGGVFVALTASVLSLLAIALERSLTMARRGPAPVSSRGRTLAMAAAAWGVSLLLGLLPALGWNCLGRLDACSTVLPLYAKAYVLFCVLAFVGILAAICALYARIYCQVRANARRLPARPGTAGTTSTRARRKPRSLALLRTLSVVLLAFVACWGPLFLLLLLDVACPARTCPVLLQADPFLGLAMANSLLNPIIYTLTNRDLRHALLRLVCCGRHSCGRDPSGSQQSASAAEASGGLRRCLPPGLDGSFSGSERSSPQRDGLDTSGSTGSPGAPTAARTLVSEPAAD
Procedure, shortened: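 CHO-K1 aequorin lines revived in DMEM F12 with 10% charcoal-stripped FBS, recovered 30 min at 37°C, then loaded 18-24 h at room temperature in the dark with 5 µM coelenterazine at 2.5x10^6 cells/mL. Cells were added at 1x10^5/well to compound, and flash luminescence was recorded immediately.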

[14] = Intrinsic clearance in cynomolgus monkey hepatocytes at 0.5 uM after 2 hrs by LC-MS/MS analysis; assay type: ADME, cell-based, Macaca fascicularis, Hepatocyte
[15] = Fraction unbound in CD rat blood after 4 hrs by LC-MS/MS analysis; assay type: ADME, tissue-based; procedure, shortened: as §2
Cytochrome P450 3A4 [16] = molecular target: T3, Cytochrome P450 3A4; assay: Inhibition of human CYP3A4 coexpressed in Escherichia coli with human NADPH reductase using nifedipine as substrate at 0.1 to 100 uM by fluorescence assay; assay type: ADME; conditions: TDE = time-dependent effect
[17] = Fraction unbound in beagle dog blood after 4 hrs by LC-MS/MS analysis; assay type: ADME, tissue-based, Canis lupus familiaris; procedure, shortened: as §2
[18] = Activation of CYP1A (unknown origin); assay type: ADME; conditions: human
Cytochrome P450 3A4 [19] = molecular target: T3, Cytochrome P450 3A4; assay: Inhibition of human CYP3A4 coexpressed in Escherichia coli with human NADPH reductase using midazolam as substrate at 0.1 to 100 uM by fluorescence assay; assay type: ADME; conditions: TDE = time-dependent effect

T1 sequence (P21453 whole entry, the tested form may be a part): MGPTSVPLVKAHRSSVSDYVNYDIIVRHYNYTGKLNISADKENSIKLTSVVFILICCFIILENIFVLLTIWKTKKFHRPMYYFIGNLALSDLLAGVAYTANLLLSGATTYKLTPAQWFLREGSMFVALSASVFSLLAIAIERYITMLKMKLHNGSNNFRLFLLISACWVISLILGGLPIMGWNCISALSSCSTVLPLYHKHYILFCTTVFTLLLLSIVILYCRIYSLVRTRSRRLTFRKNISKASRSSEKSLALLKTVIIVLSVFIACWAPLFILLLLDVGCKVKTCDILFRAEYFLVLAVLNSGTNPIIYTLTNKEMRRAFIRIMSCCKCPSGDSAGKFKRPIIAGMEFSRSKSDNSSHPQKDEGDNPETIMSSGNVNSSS

Molecule `Cc1c2c(nn1-c1nnc(-c3ccc(OC(C)C)c(Cl)c3)s1)CCN(CCC(=O)O)C2` has an EC50 [1] of 1.58 nM, an IC50 (Cytochrome P450 1A2) of over 50000 nM and an EC50 [2] of over 31600 nM. The EC50 [3] was 6.31 nM, the “inhibition (INH)” value (Cytochrome P450 3A4 [4]) was “tde” and the IC50 (Cytochrome P450 3A4 [5]) was over 50000 nM. It also gave a fraction unbound at 4 h [6] of 0.011, an IC50 (Rattus norvegicus) of 6 nM and a chromatographic logD [7] of 1.03. The CLH [8] was 6 mL/min/g, the bioavailability [9] was 52% and the CLH (Hepatocyte [10]) was under 0.85 mL/min/g. For the same molecule, the IC50 (Cytochrome P450 2D6) was over 50000 nM, the IC50 (Cytochrome P450 2C19) was over 50000 nM and the Papp A→B at 1.5 h [11] was 14.7 ×10⁻⁶ cm/s. For the same molecule, the CLH (Hepatocyte [12]) was 1.8 mL/min/g, the EC50 [13] was 16.6 nM and the CLH [14] was 4.2 mL/min/g. The fraction unbound at 4 h [15] was 0.014, the “inhibition (INH)” value (Cytochrome P450 3A4 [16]) was “tde” and the fraction unbound at 4 h [17] was 0.011. The Activity [18] was “Not Active” and the “inhibition (INH)” value (Cytochrome P450 3A4 [19]) was “tde”.
